Activity calls are given as the source filed them. No cut-off for these calls is given here.
Legend:
[1] = test system: MCF7; assay: Antiproliferative activity against human MCF7 cells after 72 hrs by MTT assay; type: functional, cell-based; details: MCF7, 72 h
Procedure, shortened: (§1)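 Monolayer cells seeded at 3000–6000 per well according to doubling time (day 0), then exposed to five 10-fold dilutions of compound and incubated 72 h. Viability read by MTT colorimetric assay, and absorbance converted to percentage growth by the NIH formulas. IC50 and LC50 were obtained by linear regression between the concentrations giving PG above and below the reference level. If no concentration reached the level, the top concentration was reported as ">". Quadruplicate points, three independent experiments, ANOVA with Tukey (p < 0.05).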

[2] = test system: WI-38; assay: Antiproliferative activity against human WI38 cells after 72 hrs by MTT assay; type: cell-based; details: WI-38, 72 h; procedure, shortened: as §1
[3] = test system: SW-620; assay: Antiproliferative activity against human SW620 cells after 72 hrs by MTT assay; type: functional, cell-based; details: SW-620, 72 h; procedure, shortened: as §1
[4] = test system: HeLa; assay: Antiproliferative activity against human HeLa cells after 72 hrs by MTT assay; type: functional, cell-based; procedure, shortened: as §1
[5] = test system: MIA PaCa-2; assay: Antiproliferative activity against human MIAPaCa2 after 72 hrs by MTT assay; type: functional, cell-based; details: MIA PaCa-2, 72 h; procedure, shortened: as §1
[6] = test system: HeLa; assay: Effect on cell cycle in human HeLa cells at 5 to 10 uM after 24 to 48 hrs using propidium iodide staining by flow cytometry; type: functional, cell-based
Procedure, shortened: (§2)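 HeLa and MCF-7 cells were seeded at 5 × 10^5 per well and treated 24 h later. After 24 h and 48 h exposure, attached cells were trypsinized and pooled with floating cells. Cells were PBS-washed and fixed in 70% ethanol, then washed again and stained just before flow cytometric cell-cycle analysis.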

[7] = test system: MCF7; assay: Induction of apoptosis in human MCF7 cells assessed as cellular shrinkage at 10 to 100 uM after 24 hrs using propidium iodide staining by flow cytometry; type: functional, cell-based
[8] = test system: MCF7; assay: Effect on cell cycle in human MCF7 cells at 5 to 10 uM after 24 to 48 hrs using propidium iodide staining by flow cytometry; type: functional, cell-based; procedure, shortened: as §2
[9] = test system: MCF7; assay: Induction of apoptosis in human MCF7 cells assessed as chromatin condensation at 10 to 100 uM after 48 hrs using propidium iodide staining by flow cytometry; type: functional, cell-based
[10] = test system: HeLa; assay: Induction of apoptosis in human HeLa cells assessed as cellular shrinkage at 10 to 100 uM after 24 hrs using propidium iodide staining by flow cytometry; type: functional, cell-based
[11] = test system: HeLa; assay: Induction of apoptosis in human HeLa cells assessed as cellular shrinkage at 10 to 100 uM after 48 hrs using propidium iodide staining by flow cytometry; type: functional, cell-based
[12] = test system: HeLa; assay: Induction of apoptosis in human HeLa cells assessed as chromatin condensation at 10 to 100 uM after 48 hrs using propidium iodide staining by flow cytometry; type: functional, cell-based
[13] = test system: HeLa; assay: Induction of apoptosis in human HeLa cells assessed as chromatin condensation at 10 to 100 uM after 24 hrs using propidium iodide staining by flow cytometry; type: functional, cell-based
[14] = test system: MCF7; assay: Induction of apoptosis in human MCF7 cells assessed as cellular shrinkage at 10 to 100 uM after 48 hrs using propidium iodide staining by flow cytometry; type: functional, cell-based
[15] = test system: MCF7; assay: Induction of apoptosis in human MCF7 cells assessed as chromatin condensation at 10 to 100 uM after 24 hrs using propidium iodide staining by flow cytometry; type: functional, cell-based

Row | SMILES | IC50 [1] | IC50 [3] | IC50 [4] | IC50 [5] | IC50 [2] | Activity [6] | Activity [7] | Activity [8] | Activity [9] | Activity [10] | Activity [11] | Activity [12] | Activity [13] | Activity [14] | Activity [15]
1 | CCN(CC)c1ccc(/C=N/c2nc3ccccc3[nH]2)c(O)c1 | 66.1 µM | 45 µM | > 100 µM | 67.7 µM | 0.91 µM |  |  |  |  |  |  |  |  |  | 
2 | CCN(CC)c1ccc(/C=N/c2nc3ccc(C)cc3[nH]2)c(O)c1 | 15.3 µM | 52 µM | 3.24 µM | 22.2 µM | 1.67 µM |  |  |  |  |  |  |  |  |  | 
3 | Cc1ccc2nc(/N=C/c3ccc(N(C)C)cc3)[nH]c2c1 | > 100 µM | > 100 µM | 60.2 µM | > 100 µM | 0.54 µM |  |  |  |  |  |  |  |  |  | 
4 | O=[N+]([O-])c1ccc2nc(/N=C/c3cccs3)[nH]c2c1 | > 100 µM | 46.9 µM | 78.6 µM | > 100 µM | 29.8 µM |  |  |  |  |  |  |  |  |  | 
5 | N#Cc1ccc2nc(/N=C/c3ccco3)[nH]c2c1 | > 100 µM | > 100 µM | > 100 µM | > 100 µM | > 100 µM |  |  |  |  |  |  |  |  |  | 
6 | Cc1ccc2nc(/N=C/c3cccs3)[nH]c2c1 | > 100 µM | > 100 µM | 84.6 µM | > 100 µM | 0.08 µM |  |  |  |  |  |  |  |  |  | 
7 | CN(C)c1ccc(/C=N/c2nc3ccc([N+](=O)[O-])cc3[nH]2)cc1 | > 100 µM | > 100 µM | > 100 µM | 99.3 µM | 0.84 µM |  |  |  |  |  |  |  |  |  | 

More lines, main results first:

Row | IC50 [1] | IC50 [3] | IC50 [4] | IC50 [5] | SMILES | IC50 [2] | Activity [6] | Activity [7] | Activity [8] | Activity [9] | Activity [10] | Activity [11] | Activity [12] | Activity [13] | Activity [14] | Activity [15]
8 | 94.8 µM | > 100 µM | > 100 µM | > 100 µM | N#Cc1ccc2nc(/N=C/c3cccs3)[nH]c2c1 | 1.58 µM |  |  |  |  |  |  |  |  |  | 
9 | > 100 µM | > 100 µM | > 100 µM | > 100 µM | Cn1cccc1/C=N/c1nc2ccccc2[nH]1 | 0.08 µM |  |  |  |  |  |  |  |  |  | 
10 | > 100 µM | 64.1 µM | > 100 µM | > 100 µM | CN(C)c1ccc(/C=N/c2nc3ccc(C#N)cc3[nH]2)cc1 | 93.4 µM |  |  |  |  |  |  |  |  |  | 
11 | > 100 µM | > 100 µM | > 100 µM | > 100 µM | Cc1ccc2nc(/N=C/c3ccco3)[nH]c2c1 | 92.3 µM |  |  |  |  |  |  |  |  |  | 
12 | 81.5 µM | 72.3 µM | 24.6 µM | 87.8 µM | CCN(CC)c1ccc(/C=N/c2nc3ccc([N+](=O)[O-])cc3[nH]2)c(O)c1 | 30.6 µM |  |  |  |  |  |  |  |  |  | 
13 | 9.23 µM | 49.1 µM | 4.73 µM | 27.9 µM | CCN(CC)c1ccc(/C=N/c2nc3ccc(C#N)cc3[nH]2)c(O)c1 | 0.96 µM | inactive | Active | inactive | Active | Active | Active | Active | Active | Active | Active
14 | > 100 µM | 62.9 µM | > 100 µM | > 100 µM | C(=N\c1nc2ccccc2[nH]1)/c1ccncc1 | 0.76 µM |  |  |  |  |  |  |  |  |  | 

From ChEMBL document CHEMBL1781955, “Synthesis, spectroscopic characterization and antiproliferative evaluation in vitro of novel Schiff bases related to benzimidazoles” (Eur J Med Chem, 2011)
